{
  "source": "ChEMBL document CHEMBL1926615",
  "about": "“1,2,3-Triazole tethered β-lactam-chalcone bifunctional hybrids: synthesis and anticancer evaluation” (Eur J Med Chem, 2012)",
  "format_in_all_cases": "functional",
  "key": {"Caco-2": {"tested_on": "Caco-2", "assay": "Growth inhibition of human Caco2 cells at 20 uM after 48 hrs by SRB assay", "conditions": "Caco-2, 48 h, read-out: GI", "how_it_was_run": "(§1)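 Cells grown in RPMI-1640 (2 mM glutamine, pH 7.4, 10% fetal calf serum, penicillin/streptomycin) at 37 °C, 5% CO2, 90% RH. Seeded as suspension of 1 x 10^5 cells/ml, grown 24 h, then test solutions (from DMSO stocks diluted in medium with gentamycin) added for 48 h. Fixed with TCA at 4 °C 1 h, SRB stained, dye dissolved in Tris-HCl pH 10.4, OD 540 nm. Percent growth inhibition computed versus untreated growth after blank subtraction.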"}, "THP-1": {"tested_on": "THP-1", "assay": "Growth inhibition of human THP1 cells at 20 uM after 48 hrs by SRB assay", "conditions": "THP-1, 48 h, read-out: GI", "how_it_was_run": "as §1"}, "A549": {"tested_on": "A549", "assay": "Growth inhibition of human A549 cells at 1 uM after 48 hrs by SRB assay", "conditions": "A549, 48 h, read-out: GI", "how_it_was_run": "(§2)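 Sulforhodamine B readout at 540 nm after 48 h exposure of cells seeded at 1×10⁵ cells/ml and pre-grown 24 h in RPMI-1640 with 10% fetal calf serum (37 °C, 5% CO2). Compounds diluted in medium from DMSO stocks.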"}, "PC-3": {"tested_on": "PC-3", "assay": "Growth inhibition of human PC3 cells at 1 uM after 48 hrs by SRB assay", "conditions": "PC-3, 48 h, read-out: GI", "how_it_was_run": "as §2"}},
  "data": [
    {"smiles": "O=c1[nH]cc(F)c(=O)[nH]1", "note": "[FLUOROURACIL]", "values": [
      {"measurement": "inhibition of growth at 20 µM", "setting": "Caco-2", "value": 68, "unit": "%"},
      {"measurement": "inhibition of growth at 20 µM", "setting": "THP-1", "value": 70, "unit": "%"}
    ]},
    {"smiles": "CC(=O)O[C@H]1C(=O)[C@@]2(C)[C@H]([C@H](OC(=O)c3ccccc3)[C@]3(O)C[C@H](OC(=O)[C@H](O)[C@@H](NC(=O)c4ccccc4)c4ccccc4)C(C)=C1C3(C)C)[C@]1(OC(C)=O)CO[C@@H]1C[C@@H]2O", "note": "[PACLITAXEL]", "values": [
      {"measurement": "inhibition of growth at 1 µM", "setting": "A549", "value": 69, "unit": "%"}
    ]},
    {"smiles": "CO[C@@]12[C@H](COC(N)=O)C3=C(C(=O)C(C)=C(N)C3=O)N1C[C@@H]1N[C@@H]12", "note": "[MITOMYCIN]", "values": [
      {"measurement": "inhibition of growth at 1 µM", "setting": "PC-3", "value": 60, "unit": "%"}
    ]}
  ]
}
